According to ChEMBL document CHEMBL3875167, “Design and synthesis of chiral 2H-chromene-N-imidazolo-amino acid conjugates as aldose reductase inhibitors” (Eur J Med Chem, 2016):
The source made the active and inactive calls. No cut-off for these calls is given here.

How the values were obtained:
[1] = target: Aldo-keto reductase family 1 member B1 (Rattus norvegicus, UniProt P07943); assay: Inhibition of rat lenses ALR2 using DL-glyceraldehyde as substrate preincubated for 10 mins followed by substrate addition measured for 4 mins
How it was run: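 ALR2 assay run at 30 °C in 1 mL containing 0.10 mM NADPH, 0.1 M sodium phosphate pH 6.2 and enzyme extract. The mixture was preincubated 10 min, then 10 mM DL-glyceraldehyde was added and NADPH oxidation followed for 4 min. Compounds were in DMSO diluted with water. Substrate-free blank rates were subtracted.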

[2] = target: Aldo-keto reductase family 1 member A1 (Rattus norvegicus, UniProt P51635); assay: Inhibition of rat kidney ALR1 using sodium D-glucuronate as substrate preincubated for 10 mins followed by substrate addition measured for 4 mins
How it was run: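 ALR1 assay run at 37 °C in 1 mL containing 0.12 mM NADPH, 0.1 M sodium phosphate pH 7.2 and enzyme extract. The mixture was preincubated 10 min, then 20 mM sodium D-glucuronate was added and the reaction monitored for 4 min. The nonenzymatic NADPH oxidation rate without substrate was subtracted. Triplicates at ≥3 concentrations in the 20–80% inhibition range were used to build dose-response curves for IC50.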

[3] = species on record: Rattus norvegicus; assay: Selectivity index, ratio of IC50 for rat kidney ALR1 to IC50 for rat lenses ALR2
[4] = Antidiabetic activity in STZ-induced diabetic Sprague-Dawley rat model assessed as aldose reductase activity at 50 uM//kg, po administered for 8 weeks (reference value: 44.66 +/- 2.7 U); format: functional, organism-based
How it was run: (§1)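 Diabetes was induced in rats by a single i.p. injection of streptozotocin, 35 mg/kg in 0.1 M citrate buffer pH 4.5. Animals with fasting blood glucose >150 mg/dl at 72 h were included. Treatment was given p.o. daily for 8 weeks as a suspension in 2% Tween 80 in saline. Diabetic controls received vehicle only. Lenses were dissected at sacrifice after 8 weeks.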

[5] = Antidiabetic activity in STZ-induced diabetic Sprague-Dawley rat model assessed as delay in progression of cataract at 5 to 50 uM/kg, po administered for 8 weeks measured every week during compound dosing by slit-lamp microscopy; format: functional, organism-based; how it was run: as §1
[6] = Antidiabetic activity in STZ-induced diabetic Sprague-Dawley rat model assessed as effect on body weight at 50 uM/kg, po administered for 8 weeks (reference value: 186 +/- 6.91 g); format: functional, organism-based; how it was run: as §1
[7] = Antidiabetic activity in STZ-induced diabetic Sprague-Dawley rat model assessed as decrease in sorbitol level in lenses at 5 to 50 uM/kg, po administered for 8 weeks; format: functional, organism-based; how it was run: as §1
[8] = Antidiabetic activity in STZ-induced diabetic Sprague-Dawley rat model assessed as effect on body weight at 5 uM/kg, po administered for 8 weeks (reference value: 186 +/- 6.91 g); format: functional, organism-based; how it was run: as §1
[9] = Antidiabetic activity in STZ-induced diabetic Sprague-Dawley rat model assessed as aldose reductase activity at 5 uM//kg, po administered for 8 weeks (reference value: 44.66 +/- 2.7 U); format: functional, organism-based; how it was run: as §1
[10] = Antidiabetic activity in STZ-induced diabetic Sprague-Dawley rat model assessed as blood glucose level at 50 uM/kg, po administered for 8 weeks measured every week during compound dosing (reference value: 261.53 +/- 53 mg/dl); format: functional, organism-based; how it was run: as §1
[11] = Antidiabetic activity in STZ-induced diabetic Sprague-Dawley rat model assessed as decrease in fructose level in lenses at 5 to 50 uM/kg, po administered for 8 weeks; format: functional, organism-based; how it was run: as §1
[12] = test system: Rattus norvegicus; assay: Antidiabetic activity in po dosed STZ-induced diabetic Sprague-Dawley rat model assessed as decrease in aldose reductase activity administered for 8 weeks; format: functional, organism-based; how it was run: as §1
[13] = Antidiabetic activity in STZ-induced diabetic Sprague-Dawley rat model assessed as blood glucose level at 5 uM/kg, po administered for 8 weeks measured every week during compound dosing (reference value: 261.53 +/- 53 mg/dl); format: functional, organism-based; how it was run: as §1

Chain of Aldo-keto reductase family 1 member A1 (P51635 whole entry, looked up): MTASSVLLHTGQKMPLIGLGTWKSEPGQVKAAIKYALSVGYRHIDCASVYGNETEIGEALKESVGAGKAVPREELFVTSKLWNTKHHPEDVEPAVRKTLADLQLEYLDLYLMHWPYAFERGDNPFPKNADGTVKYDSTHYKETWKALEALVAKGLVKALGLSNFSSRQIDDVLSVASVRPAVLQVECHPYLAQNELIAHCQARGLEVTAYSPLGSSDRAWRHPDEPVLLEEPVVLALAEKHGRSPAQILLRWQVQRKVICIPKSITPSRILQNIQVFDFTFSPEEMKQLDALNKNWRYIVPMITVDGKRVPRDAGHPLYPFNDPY

| IC50 [1] [nM] | IC50 [2] [nM] | Ratio IC50 [3] | Compound | further results |
| --- | --- | --- | --- | --- |
| 771 | 3410 | 4.42 | COc1cccc2c1OCC(C(=O)N[C@H](c1ncc(-c3ccc(Br)cc3)[nH]1)C(C)C)=C2 | – |
| 420 | 1840 | 4.38 | O=C(NCc1ncc(-c2ccc(F)cc2)[nH]1)C1=Cc2ccccc2OC1 | – |
| 732 | 3380 | 4.61 | O=C(NCc1ncc(-c2ccc(Br)cc2)[nH]1)C1=Cc2ccccc2OC1 | – |
| 2120 | 5190 | 2.48 | O=C(NCc1ncc(-c2ccccc2)[nH]1)C1=Cc2ccccc2OC1 | – |
| – | – | – | NC(=O)[C@@H]1C[C@]2(NC(=O)NC2=O)c2cc(F)ccc2O1 | Activity [4]: 36.3 U |
| 731 | 1210 | 1.66 | COc1cccc2c1OCC(C(=O)NCc1ncc(-c3ccccc3)[nH]1)=C2 | – |
| 222 | 2430 | 10.9 | O=C(C1=Cc2ccccc2OC1)N1CCC[C@H]1c1ncc(-c2cccnc2)[nH]1 | – |
| 899 | 1310 | 1.45 | COc1ccc(-c2cnc(CNC(=O)C3=Cc4cccc(OC)c4OC3)[nH]2)cc1 | – |
| 31 | 3420 | 110 | COc1cccc2c1OCC(C(=O)N1CCC[C@H]1c1ncc(-c3ccc(Cl)cc3)[nH]1)=C2 | Activity [5]: Active; Activity [6]: 320 g; Activity [7]: Active; Activity [8]: 309 g; Activity [9]: 41.3 U; Activity [10]: 130 mg/dL; Activity [11]: Active; Activity [12]: Dose-dependent effect; Activity [4]: 39.5 U; Activity [13]: 139 mg/dL |
| 3670 | 5720 | 1.55 | O=C(C1=Cc2ccccc2OC1)N1CCC[C@H]1c1ncc(-c2ccccc2)[nH]1 | – |
| 275 | 2540 | 9.22 | COc1ccc(-c2cnc(CNC(=O)C3=Cc4ccccc4OC3)[nH]2)cc1 | – |
| 220 | 2280 | 10.3 | CC(C)[C@H](NC(=O)C1=Cc2ccccc2OC1)c1ncc(-c2ccc(Br)cc2)[nH]1 | – |
| – | – | – | O=C1NC(=O)[C@@]2(CCOc3ccc(F)cc32)N1 | Activity [4]: 39 U |
| 71 | 1620 | 22.8 | COc1cccc2c1OCC(C(=O)NCc1ncc(-c3ccc(F)cc3)[nH]1)=C2 | – |
| 114 | 2420 | 21.2 | O=C(NCc1ncc(-c2ccc(Cl)cc2)[nH]1)C1=Cc2ccccc2OC1 | – |
| 91 | 1560 | 17.1 | COc1cccc2c1OCC(C(=O)NCc1ncc(-c3ccc(Br)cc3)[nH]1)=C2 | – |
| 337 | 3880 | 11.5 | O=C(C1=Cc2ccccc2OC1)N1CCC[C@H]1c1ncc(-c2ccc(Cl)cc2)[nH]1 | – |
| 4290 | 9410 | 2.19 | CC(C)[C@H](NC(=O)C1=Cc2ccccc2OC1)c1ncc(-c2ccccc2)[nH]1 | – |
| 146 | 1420 | 9.71 | COc1cccc2c1OCC(C(=O)N1CCC[C@H]1c1ncc(-c3cccnc3)[nH]1)=C2 | – |
| 1000 | 4870 | 4.87 | COc1cccc2c1OCC(C(=O)N[C@H](c1ncc(-c3ccccc3)[nH]1)C(C)C)=C2 | – |
| 3070 | 1830 | 0.596 | COc1cccc2c1OCC(C(=O)N1CCC[C@H]1c1ncc(-c3ccccc3)[nH]1)=C2 | – |
| 65 | 1440 | 22.2 | COc1cccc2c1OCC(C(=O)NCc1ncc(-c3ccc(Cl)cc3)[nH]1)=C2 | – |
